# Measured values reported in ChEMBL document CHEMBL1126585, “Effect of N-methyl substitution of the peptide bonds in luteinizing hormone-releasing hormone agonists” (J Med Chem, 1993).
# Square brackets hold non-standard residues; d marks the D form. Peptide text beside a SMILES is read from it. 1Nal = N[C@@H](Cc1cccc2ccccc12)C(=O)O; NMeF = CN[C@@H](Cc1ccccc1)C(=O)O; pGlu = O=C1CC[C@@H](C(=O)O)N1; NMeS = CN[C@@H](CO)C(=O)O
# Key:
# Rattus norvegicus [1] = organism: Rattus norvegicus; assay: Intestinal stability against rat jejunum sac, activity is expressed as T1/2; type: functional
# How it was run: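 Rat jejunal sac in vitro; T1/2 taken as time, in min, for lumenal compound concentration to fall by 50%.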
# [2] = Clearance in rat after iv dose (100 ug/kg); type: ADME, organism-based; conditions: in vivo, 0.1 mg/kg
# How it was run: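 Castrate male rats given 100 μg/kg iv bolus; blood sampled over 6 h with EDTA anticoagulant. Plasma levels by RIA with antibody recognizing C-terminal Leu-Arg-Pro-NHEt or Leu-Arg-Pro-GlyNH₂ (rabbit antisera C-402 with [125I-Tyr⁵]leuprolide tracer, or 5328W with [125I-Tyr⁵,DLys⁶]LHRH). AUC by trapezoidal rule; whole-body clearance = dose/AUC, mL/min per kg.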
# chymotrypsin = assay: Chymotrypsin degradation half-life was determined; type: ADME
# Rattus norvegicus [3] = organism: Rattus norvegicus; assay: Tested in vitro for LH release from cultured rat pituitary cells, activity is expressed as pD2 value; type: functional, Pituitary gland cell
# How it was run: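 Cultured rat pituitary cells; LH release measured across agonist concentrations; pD2 = negative log of agonist concentration giving 50% of maximal LH release.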
SMILES,T1/2 (Rattus norvegicus [1]),clearance [2],half-life (chymotrypsin),pD2 (Rattus norvegicus [3])
CCNC(=O)[C@@H]1CCCN1C(=O)[C@H](CCCNC(=N)N)NC(=O)[C@H](CC(C)C)NC(=O)[C@@H](CC(C)C)NC(=O)[C@H](Cc1ccc(O)cc1)NC(=O)[C@H](CO)NC(=O)[C@H](Cc1c[nH]c2ccccc12)NC(=O)[C@H](Cc1c[nH]cn1)NC(=O)[C@@H]1CCC(=O)N1 [LEUPROLIDE],4 min,9 mL/min/kg,1 min,–
CC(C)C[C@H](NC(=O)[C@@H](Cc1ccc2ccccc2c1)NC(=O)[C@H](Cc1ccc(O)cc1)NC(=O)[C@H](CO)N(C)C(=O)[C@H](Cc1c[nH]c2ccccc12)NC(=O)[C@H](Cc1c[nH]cn1)NC(=O)[C@@H]1CCC(=O)N1)C(=O)N[C@@H](CCCN=C(N)N)C(=O)N1CCC[C@H]1C(=O)NCC(N)=O,47 min,27.6 mL/min/kg,> 60 min,11.3
CCNC(=O)[C@@H]1CCCN1C(=O)[C@H](CCCN=C(N)N)NC(=O)[C@H](CC(C)C)N(C)C(=O)[C@@H](CC(C)C)NC(=O)[C@H](Cc1ccc(O)cc1)NC(=O)[C@H](CO)NC(=O)[C@H](Cc1c[nH]c2ccccc12)NC(=O)[C@H](Cc1c[nH]cn1)NC(=O)[C@@H]1CCC(=O)N1,4.1 min,8.3 mL/min/kg,1 min,10.45
CCNC(=O)[C@@H]1CCCN1C(=O)[C@H](CCCN=C(N)N)NC(=O)[C@H](CC(C)C)NC(=O)[C@@H](Cc1c[nH]c2ccccc12)NC(=O)[C@H](Cc1ccc(O)cc1)NC(=O)[C@H](CO)NC(=O)[C@H](Cc1c[nH]c2ccccc12)NC(=O)[C@H](Cc1ccccc1)N(C)C(=O)[C@@H]1CCC(=O)N1 ([pGlu][NMeF]WSY[dW]LRP-NHEt),44.4 min,44.5 mL/min/kg,3.7 min,–
CC(C)C[C@H](NC(=O)[C@@H](CC(C)C)NC(=O)[C@H](Cc1ccc(O)cc1)NC(=O)[C@H](CO)NC(=O)[C@H](Cc1c[nH]c2ccccc12)NC(=O)[C@H](Cc1c[nH]cn1)NC(=O)[C@@H]1CCC(=O)N1)C(=O)N[C@@H](CCCN=C(N)N)C(=O)N1CCC[C@H]1C(=O)N(C)CC(N)=O,8.4 min,9.77 mL/min/kg,1 min,8.73
CC(C)C[C@H](NC(=O)[C@@H](Cc1ccc2ccccc2c1)NC(=O)[C@H](Cc1ccc(O)cc1)N(C)C(=O)[C@H](CO)NC(=O)[C@H](Cc1c[nH]c2ccccc12)NC(=O)[C@H](Cc1c[nH]cn1)NC(=O)[C@@H]1CCC(=O)N1)C(=O)N[C@@H](CCCN=C(N)N)C(=O)N1CCC[C@H]1C(=O)NCC(N)=O,33 min,3.4 mL/min/kg,> 60 min,10.95
CCNC(=O)[C@@H]1CCCN1C(=O)[C@H](CCCN=C(N)N)N(C)C(=O)[C@H](CC(C)C)NC(=O)[C@@H](CC(C)C)NC(=O)[C@H](Cc1ccc(O)cc1)NC(=O)[C@H](CO)NC(=O)[C@H](Cc1c[nH]c2ccccc12)NC(=O)[C@H](Cc1c[nH]cn1)NC(=O)[C@@H]1CCC(=O)N1,6.6 min,–,1 min,7
CCNC(=O)[C@@H]1CCCN1C(=O)[C@H](CCCN=C(N)N)NC(=O)[C@H](CC(C)C)NC(=O)[C@@H](CC(C)C)NC(=O)[C@H](Cc1ccc(O)cc1)NC(=O)[C@H](CO)N(C)C(=O)[C@H](Cc1c[nH]c2ccccc12)NC(=O)[C@H](Cc1c[nH]cn1)NC(=O)[C@@H]1CCC(=O)N1 ([pGlu]HW[NMeS]Y[dL]LRP-NHEt),> 90 min,16.9 mL/min/kg,> 60 min,–
CCNC(=O)[C@@H]1CCCN1C(=O)[C@H](CCCN=C(N)N)NC(=O)[C@H](CC(C)C)NC(=O)[C@@H](CC(C)C)NC(=O)[C@H](Cc1ccc(O)cc1)NC(=O)[C@H](CO)NC(=O)[C@H](Cc1cccc2ccccc12)NC(=O)[C@H](Cc1c[nH]cn1)NC(=O)[C@@H]1CCC(=O)N1 ([pGlu]H[1Nal]SY[dL]LRP-NHEt),25 min,28.4 mL/min/kg,> 15 min,–
